pIC50: −log10 of the molar value.

Common to all, as to format: biochemical
One series deals with T1, CYP2B6 (Homo sapiens, UniProt P20813).
T1 sequence (P20813 1-491): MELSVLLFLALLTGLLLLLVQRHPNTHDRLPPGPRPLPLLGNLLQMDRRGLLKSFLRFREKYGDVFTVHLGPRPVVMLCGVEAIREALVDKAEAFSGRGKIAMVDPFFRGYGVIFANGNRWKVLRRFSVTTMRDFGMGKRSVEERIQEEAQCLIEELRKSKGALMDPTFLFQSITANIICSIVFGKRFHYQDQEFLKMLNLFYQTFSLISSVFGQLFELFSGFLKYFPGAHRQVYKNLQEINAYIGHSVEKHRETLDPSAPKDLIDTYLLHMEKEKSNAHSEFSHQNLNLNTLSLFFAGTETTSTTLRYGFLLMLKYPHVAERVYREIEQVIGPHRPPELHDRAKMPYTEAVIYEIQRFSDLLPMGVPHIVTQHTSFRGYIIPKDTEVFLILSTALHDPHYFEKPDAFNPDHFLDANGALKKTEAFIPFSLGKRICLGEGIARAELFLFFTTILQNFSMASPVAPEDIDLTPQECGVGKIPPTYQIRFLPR
In words: index substrate turnover in pooled HLM, HPLC. The conditions noted are these: microsomes. The gist of the method: (§1)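 Pooled HLMs (53 donors) in 50 mm phosphate pH 7.5 with 5 mm MgCl2, 0.5 mm NADP and an isocitrate/isocitric dehydrogenase regenerating system. Test compound at 0–600 μm (eight levels) was dried, reconstituted in 1% methanol, with or without 20-min 37°C preincubation. Substrates: phenacetin (1A2), bupropion (2B6), taxol (2C8), dextromethorphan (2D6). Acetonitrile stop (acidified for 2B6) with IS; HPLC-UV/fluorescence; duplicates; hyperbolic nonlinear-regression IC50.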

The target in another series is T2, CYP2C8 (Homo sapiens, UniProt P10632).
T2 sequence (P10632 1-490): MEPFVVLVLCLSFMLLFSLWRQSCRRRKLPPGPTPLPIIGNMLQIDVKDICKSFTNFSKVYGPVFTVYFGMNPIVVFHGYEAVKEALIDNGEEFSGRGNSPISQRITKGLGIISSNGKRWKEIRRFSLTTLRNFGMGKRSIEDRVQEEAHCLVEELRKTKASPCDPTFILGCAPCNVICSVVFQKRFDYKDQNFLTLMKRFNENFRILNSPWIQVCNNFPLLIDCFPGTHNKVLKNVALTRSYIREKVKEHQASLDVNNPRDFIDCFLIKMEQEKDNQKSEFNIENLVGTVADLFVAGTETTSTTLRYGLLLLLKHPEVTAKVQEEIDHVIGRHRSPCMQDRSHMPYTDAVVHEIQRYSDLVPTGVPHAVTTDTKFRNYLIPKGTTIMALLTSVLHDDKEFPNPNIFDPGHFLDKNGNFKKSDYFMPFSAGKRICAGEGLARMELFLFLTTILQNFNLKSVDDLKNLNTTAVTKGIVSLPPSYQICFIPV
In words: index substrate turnover in pooled HLM, HPLC. To be noted: microsomes. The gist of the method: as §1

For a further series, the target named is CYP2E1 (Homo sapiens, UniProt P05181). In words: index substrate turnover in pooled HLM, HPLC. The conditions noted are these: for pIC50: human, microsomes.
Chain of CYP2E1 (P05181 whole entry): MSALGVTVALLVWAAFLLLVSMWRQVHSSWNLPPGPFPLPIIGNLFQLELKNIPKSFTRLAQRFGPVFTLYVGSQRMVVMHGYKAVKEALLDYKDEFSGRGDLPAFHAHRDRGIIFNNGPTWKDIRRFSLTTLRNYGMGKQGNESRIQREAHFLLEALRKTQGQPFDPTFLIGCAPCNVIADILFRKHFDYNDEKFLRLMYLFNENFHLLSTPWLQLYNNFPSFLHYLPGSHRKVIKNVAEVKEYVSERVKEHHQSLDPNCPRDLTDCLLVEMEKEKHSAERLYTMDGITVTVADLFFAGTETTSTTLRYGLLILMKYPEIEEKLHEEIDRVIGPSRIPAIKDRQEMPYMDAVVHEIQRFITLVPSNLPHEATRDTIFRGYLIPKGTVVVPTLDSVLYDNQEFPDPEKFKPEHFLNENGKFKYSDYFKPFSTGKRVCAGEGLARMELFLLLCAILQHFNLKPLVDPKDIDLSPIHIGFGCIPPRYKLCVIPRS
For another series, the target named is T3, CYP1A2 (Homo sapiens, UniProt P05177).
T3 sequence (P05177 2-516): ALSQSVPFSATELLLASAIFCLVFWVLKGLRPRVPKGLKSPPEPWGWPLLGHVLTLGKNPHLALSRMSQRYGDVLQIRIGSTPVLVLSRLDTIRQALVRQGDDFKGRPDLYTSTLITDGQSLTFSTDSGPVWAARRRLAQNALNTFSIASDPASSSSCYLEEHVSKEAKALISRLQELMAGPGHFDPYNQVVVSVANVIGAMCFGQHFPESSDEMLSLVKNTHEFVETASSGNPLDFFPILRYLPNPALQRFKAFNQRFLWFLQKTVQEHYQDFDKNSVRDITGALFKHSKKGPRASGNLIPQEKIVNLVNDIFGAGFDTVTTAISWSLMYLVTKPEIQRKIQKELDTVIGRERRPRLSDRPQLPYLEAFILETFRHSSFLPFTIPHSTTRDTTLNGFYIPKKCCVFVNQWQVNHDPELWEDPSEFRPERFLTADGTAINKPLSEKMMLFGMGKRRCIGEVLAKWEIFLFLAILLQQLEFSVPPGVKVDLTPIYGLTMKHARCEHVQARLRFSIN
Briefly: index substrate turnover in pooled HLM, HPLC. To be noted: microsomes. In short, it runs like this:
as §1

A further series concerns the target CYP2C19 (Homo sapiens, UniProt P33261). Briefly: index substrate turnover in pooled HLM, HPLC. The conditions noted are these: microsomes.
In another series the target is CYP2D6 (Homo sapiens, UniProt P10635). Briefly: index substrate turnover in pooled HLM, HPLC. To be noted: microsomes. In short, it runs like this: as §1
Chain of CYP2D6 (P10635 whole entry): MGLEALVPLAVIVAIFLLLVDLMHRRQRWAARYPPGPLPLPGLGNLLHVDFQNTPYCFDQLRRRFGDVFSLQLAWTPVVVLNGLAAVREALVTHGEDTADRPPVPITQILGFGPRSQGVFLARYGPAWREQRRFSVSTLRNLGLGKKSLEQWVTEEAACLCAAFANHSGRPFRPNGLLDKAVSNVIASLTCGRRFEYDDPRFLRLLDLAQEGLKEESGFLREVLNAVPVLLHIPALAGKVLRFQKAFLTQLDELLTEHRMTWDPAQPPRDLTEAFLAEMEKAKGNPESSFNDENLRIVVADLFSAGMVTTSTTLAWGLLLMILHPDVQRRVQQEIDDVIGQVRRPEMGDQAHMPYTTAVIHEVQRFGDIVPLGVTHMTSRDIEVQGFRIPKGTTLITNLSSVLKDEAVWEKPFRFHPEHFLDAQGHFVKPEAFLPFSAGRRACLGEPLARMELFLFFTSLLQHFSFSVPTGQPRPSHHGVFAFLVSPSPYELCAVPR
Another series concerns the target T4, UGT2B15 (Homo sapiens, UniProt P54855).
T4 sequence (P54855 24-530): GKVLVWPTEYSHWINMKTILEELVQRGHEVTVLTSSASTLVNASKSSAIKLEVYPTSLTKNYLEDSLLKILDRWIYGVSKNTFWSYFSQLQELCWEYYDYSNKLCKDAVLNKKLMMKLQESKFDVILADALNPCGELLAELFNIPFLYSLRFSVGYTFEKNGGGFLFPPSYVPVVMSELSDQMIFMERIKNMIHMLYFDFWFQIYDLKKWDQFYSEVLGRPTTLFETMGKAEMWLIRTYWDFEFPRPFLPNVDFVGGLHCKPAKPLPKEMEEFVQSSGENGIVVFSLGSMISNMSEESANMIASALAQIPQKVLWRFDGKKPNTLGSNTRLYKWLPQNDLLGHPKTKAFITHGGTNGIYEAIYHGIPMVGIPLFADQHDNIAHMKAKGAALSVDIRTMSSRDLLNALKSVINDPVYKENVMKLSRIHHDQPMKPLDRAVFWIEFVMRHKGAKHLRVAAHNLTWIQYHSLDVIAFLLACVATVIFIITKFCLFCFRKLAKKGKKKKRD
In words: glucuronidation of index substrate in pooled HLM, HPLC-UV. The conditions noted are these: without preincubation; pH 7.5, 10 mM UDPGA, alamethicin. In short, it runs like this: (§2)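 Pooled HLMs (53 donors, 50–500 μg/ml) in 50 mm phosphate pH 7.5 with 5 mm MgCl2 and alamethicin […]. Test compound at 0–250 μm (seven levels) was dried, reconstituted in 1% methanol and not preincubated. Reactions started with UDPGA (10 mm final). Substrates: AZT (UGT2B7), oxazepam (UGT2B15). Acetonitrile stop (acidified for UGT2B7) with IS; HPLC-UV; duplicates; IC50 by nonlinear regression.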

In a further series the target is T5, UGT2B7 (Homo sapiens, UniProt P16662).
T5 sequence (P16662 24-529): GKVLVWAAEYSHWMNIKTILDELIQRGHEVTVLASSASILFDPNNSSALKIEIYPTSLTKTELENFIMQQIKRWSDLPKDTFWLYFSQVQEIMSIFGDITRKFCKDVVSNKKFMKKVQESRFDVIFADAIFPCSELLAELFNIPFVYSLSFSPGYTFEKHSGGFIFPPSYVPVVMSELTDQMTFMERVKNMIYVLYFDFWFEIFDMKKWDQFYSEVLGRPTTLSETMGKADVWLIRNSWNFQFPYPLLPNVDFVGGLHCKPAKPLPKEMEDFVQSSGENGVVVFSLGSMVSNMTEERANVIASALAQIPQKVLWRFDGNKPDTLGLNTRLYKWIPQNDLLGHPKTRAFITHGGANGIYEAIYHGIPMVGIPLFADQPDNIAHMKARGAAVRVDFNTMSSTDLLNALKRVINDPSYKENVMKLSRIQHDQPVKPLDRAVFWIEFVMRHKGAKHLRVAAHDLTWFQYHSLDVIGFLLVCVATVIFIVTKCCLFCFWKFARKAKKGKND
The description is as above. To be noted: without preincubation; pH 7.5, 10 mM UDPGA, alamethicin. In short, it runs like this: as §2

The next series addresses CYP2C9 (Homo sapiens, UniProt P11712). In words: index substrate turnover in pooled HLM, HPLC. The conditions noted are these: microsomes.
The target of another series is T6, UGT1A6 (Homo sapiens, UniProt P19224).
T6 sequence (P19224 27-532): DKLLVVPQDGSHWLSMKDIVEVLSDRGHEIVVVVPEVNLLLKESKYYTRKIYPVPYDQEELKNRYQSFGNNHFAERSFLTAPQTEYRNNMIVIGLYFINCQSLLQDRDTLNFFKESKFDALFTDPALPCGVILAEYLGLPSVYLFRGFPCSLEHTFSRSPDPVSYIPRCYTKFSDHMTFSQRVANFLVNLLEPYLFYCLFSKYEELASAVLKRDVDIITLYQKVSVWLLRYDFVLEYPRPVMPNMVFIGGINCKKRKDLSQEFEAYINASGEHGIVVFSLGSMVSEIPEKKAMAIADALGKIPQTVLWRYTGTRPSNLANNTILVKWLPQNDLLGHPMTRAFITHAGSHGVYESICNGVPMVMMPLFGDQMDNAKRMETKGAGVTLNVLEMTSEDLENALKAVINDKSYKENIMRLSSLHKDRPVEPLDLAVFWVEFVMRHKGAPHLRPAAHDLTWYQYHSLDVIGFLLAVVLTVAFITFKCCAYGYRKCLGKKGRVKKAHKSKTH
In words: glucuronidation of index substrate in pooled HLM, HPLC-UV. To be noted: without preincubation; pH 7.5, 10 mM UDPGA, alamethicin.

Setting [1] is: without preincubation, 37 °C, solvent effect.

Chain of CYP2C19 (P33261 whole entry): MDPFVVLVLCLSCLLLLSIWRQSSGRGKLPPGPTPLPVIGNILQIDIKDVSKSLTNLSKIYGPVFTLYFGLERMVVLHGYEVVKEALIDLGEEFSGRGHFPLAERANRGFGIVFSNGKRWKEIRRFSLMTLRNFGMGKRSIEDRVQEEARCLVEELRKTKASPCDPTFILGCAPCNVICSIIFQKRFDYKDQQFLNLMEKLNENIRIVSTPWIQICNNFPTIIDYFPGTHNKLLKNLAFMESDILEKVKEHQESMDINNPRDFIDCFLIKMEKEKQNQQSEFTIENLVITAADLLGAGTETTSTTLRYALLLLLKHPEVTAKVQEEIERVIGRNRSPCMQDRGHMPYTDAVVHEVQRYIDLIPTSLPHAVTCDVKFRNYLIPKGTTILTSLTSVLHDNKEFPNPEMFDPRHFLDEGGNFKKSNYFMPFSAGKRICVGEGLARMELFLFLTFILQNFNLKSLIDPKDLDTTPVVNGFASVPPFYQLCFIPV
Chain of CYP2C9 (P11712 whole entry): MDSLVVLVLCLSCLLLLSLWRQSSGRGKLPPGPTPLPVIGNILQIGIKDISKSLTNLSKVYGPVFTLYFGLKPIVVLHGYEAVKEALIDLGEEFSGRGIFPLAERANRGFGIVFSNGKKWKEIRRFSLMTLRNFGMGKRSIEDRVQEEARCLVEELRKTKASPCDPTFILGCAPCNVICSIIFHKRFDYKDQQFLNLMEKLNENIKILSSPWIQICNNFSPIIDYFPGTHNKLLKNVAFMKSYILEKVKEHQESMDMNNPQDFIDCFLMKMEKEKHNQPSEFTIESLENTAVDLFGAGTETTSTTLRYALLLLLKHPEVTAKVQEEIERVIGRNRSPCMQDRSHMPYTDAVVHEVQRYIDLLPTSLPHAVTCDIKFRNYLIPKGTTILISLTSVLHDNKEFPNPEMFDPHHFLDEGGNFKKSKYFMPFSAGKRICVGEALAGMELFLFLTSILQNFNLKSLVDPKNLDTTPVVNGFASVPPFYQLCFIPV

Take `O=c1c(O)c(-c2ccc(O)c(O)c2)oc2cc(O)cc(O)c12` [quercetin]: the negative logarithm of the IC50 (pIC50) (usually the negative decadic logarithm of the IC50, by convention in mol/L) against CYP2B6 was 4.05; on CYP2C8, 5.62; on CYP2E1, 4.18; on CYP1A2, 5.28; at CYP2C19, 3.85; at CYP2D6, 3.63. The pIC50 at UGT2B15 is less than 3.60.

Take `O=c1cc(-c2ccc(O)c(O)c2)oc2cc(O)cc(O)c12` [luteolin]: the pIC50 was less than 3.60 against UGT2B7; 3.99 at CYP2B6; 4.54 against CYP2C9; 5.60 on CYP2C8; 4.05 against CYP2E1; 5.46 against CYP1A2. For the same compound, the pIC50 on CYP2C19 was 4.32; at CYP2D6 it was 3.82; against UGT2B15 it was less than 3.60; on UGT1A6 it was less than 3.60.

Turning to `CO` [methanol], the “MEOH / W/O (%)” value at CYP2E1 (setting [1]) is 0.63 % (v/v).

`C[S+](C)[O-]` [DMSO]: the “DMSO / W/O (%)” value on CYP2E1 (setting [1]) was 0.06 % (v/v).
